Here are results for 4 compounds from ChEMBL document CHEMBL1142686, “CoMFA, synthesis, and pharmacological evaluation of (E)-3-(2-carboxy-2-arylvinyl)-4,6-dichloro-1H-indole-2-carboxylic acids: 3-[2-(3-aminophenyl)-2-carboxyvinyl]-4,6-dichloro-1H-indole-2-carboxylic acid, a potent selective glycine-site NMDA receptor antagonist” (J Med Chem, 2005).

SMILES strings stand for the structures. Values joined by “and” are separate entries in the source; they are usually repeats but may differ in a detail not shown here. Equal entries are not always repeated. A value given as a limit tells only on which side of the number the result lay.

The first data set deals with Rattus norvegicus. In words: Reduction of infarct in rat with proximal middle cerebral artery occlusion at total dose of 245 mg/kg after 30 min initiation (duration of effect 6 h). The class given is functional.
Details: not given
In the case of `Nc1cccc(/C(=C\c2c(C(=O)O)[nH]c3cc(Cl)cc(Cl)c23)C(=O)O)c1`, the Reduction was 68% and 57% and 76% and 71%.

For a further data set, the system named is Rattus norvegicus. In words: Reduction of infarct in rat with proximal middle cerebral artery occlusion at total dose of 490 mg/kg after 30 min initiation (duration of effect 6 h). The class given is functional.
Details: not given
In the case of `Nc1cccc(/C(=C\c2c(C(=O)O)[nH]c3cc(Cl)cc(Cl)c23)C(=O)O)c1`, the Reduction is recorded as 77%.

The subject of another data set is Rattus norvegicus. In words: Reduction of infarct in rat with proximal middle cerebral artery occlusion at total dose of 245 mg/kg after 120 min initiation (duration of effect 6 h). The class given is functional.
Details: not given
For the compound `Nc1cccc(/C(=C\c2c(C(=O)O)[nH]c3cc(Cl)cc(Cl)c23)C(=O)O)c1`, the Reduction was found to be 50%.

For another data set, the system named is Rattus norvegicus. In words: Reduction of infarct in rat with proximal middle cerebral artery occlusion at total dose of 245 mg/kg after 180 min initiation (duration of effect 6 h). The class given is functional.
Details: not given
The compound `Nc1cccc(/C(=C\c2c(C(=O)O)[nH]c3cc(Cl)cc(Cl)c23)C(=O)O)c1` gave a Reduction of 41%.

The next data set has as its system Rattus norvegicus. In words: Reduction of infarct in rat with proximal middle cerebral artery occlusion at total dose of 245 mg/kg after 360 min initiation (duration of effect 6 h). The class given is functional.
Details: not given
Turning to `Nc1cccc(/C(=C\c2c(C(=O)O)[nH]c3cc(Cl)cc(Cl)c23)C(=O)O)c1`, the Reduction was 58% and 59%.

For another data set, the system named is Rattus norvegicus. Nature of the data set: Reduction of infarct in rat with proximal middle cerebral artery occlusion at total dose of 245 mg/kg after 480 min initiation (duration of effect 6 h). The class given is functional.
Details: not given
Compound `Nc1cccc(/C(=C\c2c(C(=O)O)[nH]c3cc(Cl)cc(Cl)c23)C(=O)O)c1` displayed a Reduction of 13%.

For another data set, the system named is Rattus norvegicus. Nature of the data set: Reduction of infarct in rat with proximal middle cerebral artery occlusion at total dose of 31.5 mg/kg after 30 min initiation (duration of effect 6 h). It is filed as functional.
Details: not given
The compound `Nc1cccc(/C(=C\c2c(C(=O)O)[nH]c3cc(Cl)cc(Cl)c23)C(=O)O)c1` showed a Reduction of 40%.

Another data set has as its system Rattus norvegicus. Nature of the data set: Reduction of infarct in rat with proximal middle cerebral artery occlusion at total dose of 490 mg/kg after -15 min initiation (duration of effect 6 h). It is filed as functional.
Details: not given
Turning to `Nc1cccc(/C(=C\c2c(C(=O)O)[nH]c3cc(Cl)cc(Cl)c23)C(=O)O)c1`, the Reduction came out at 73%.

The next data set concerns Rattus norvegicus. In words: Reduction of infarct volume in rat with distal middle cerebral artery occlusion at total dose of 52 mg/kg after 30 min of initiation (duration of effect 6 h). It is filed as functional.
Details: not given
Take `O=c1[nH]c2cc(Cl)c(Cl)c([N+](=O)[O-])c2[nH]c1=O` [LICOSTINEL]: the Reduction is 33% and 24%.

In a further data set the test system is Rattus norvegicus. In words: Reduction of infarct volume in rat with distal middle cerebral artery occlusion at total dose of 135 mg/kg after 30 min of initiation (duration of effect 4 h).
Details: not given
The class given is functional.
As to `Nc1cccc(/C(=C\c2c(C(=O)O)[nH]c3cc(Cl)cc(Cl)c23)C(=O)O)c1`, the Reduction is 28%.

For the next data set, the system named is Rattus norvegicus. In words: Reduction of infarct volume in rat with distal middle cerebral artery occlusion at total dose of 52 mg/kg after -15 min of initiation (duration of effect 6 h). The class given is functional.
Details: not given
Compound `O=c1[nH]c2cc(Cl)c(Cl)c([N+](=O)[O-])c2[nH]c1=O` [LICOSTINEL] gave a Reduction of 18%.

Another data set deals with Rattus norvegicus. Nature of the data set: Reduction of infarct volume in rat with distal middle cerebral artery occlusion at total dose of 126 mg/kg after -15 min of initiation (duration of effect 6 h). The class given is functional.
Details: not given
`Nc1cccc(/C(=C\c2c(C(=O)O)[nH]c3cc(Cl)cc(Cl)c23)C(=O)O)c1` had a Reduction of 0%.

A further data set has as its system Rattus norvegicus. Nature of the data set: Reduction of infarct in rat with proximal middle cerebral artery occlusion at total dose of 16 mg/kg after 30 min initiation (duration of effect 6 h). The class given is functional.
Details: not given
The compound `Nc1cccc(/C(=C\c2c(C(=O)O)[nH]c3cc(Cl)cc(Cl)c23)C(=O)O)c1` had a Reduction of 12%.

A further data set relates to Rattus norvegicus. Nature of the data set: Reduction of infarct in rat with proximal middle cerebral artery occlusion at total dose of 62 mg/kg after 30 min initiation (duration of effect 6 h). The class given is functional.
Details: not given
Turning to `Nc1cccc(/C(=C\c2c(C(=O)O)[nH]c3cc(Cl)cc(Cl)c23)C(=O)O)c1`, the Reduction turned out to be 48%.

For a further data set, the system named is Rattus norvegicus. Nature of the data set: Reduction of infarct in rat with proximal middle cerebral artery occlusion at total dose of 123 mg/kg after 30 min initiation (duration of effect 6 h). The class given is functional.
Details: not given
For the compound `Nc1cccc(/C(=C\c2c(C(=O)O)[nH]c3cc(Cl)cc(Cl)c23)C(=O)O)c1`, the Reduction was found to be 49%.

The test system of the next data set is Rattus norvegicus. Nature of the data set: Reduction of infarct volume in rat with distal middle cerebral artery occlusion at total dose of 245 mg/kg after -15 min of initiation (duration of effect 6 h). The class given is functional.
Details: not given
`Nc1cccc(/C(=C\c2c(C(=O)O)[nH]c3cc(Cl)cc(Cl)c23)C(=O)O)c1` yielded a Reduction of 13%.

A further data set deals with Rattus norvegicus. In words: Reduction of infarct volume in rat with distal middle cerebral artery occlusion at total dose of 490 mg/kg after -15 min of initiation (duration of effect 6 h).
Details: not given
It is filed as functional.
`Nc1cccc(/C(=C\c2c(C(=O)O)[nH]c3cc(Cl)cc(Cl)c23)C(=O)O)c1` came in with a Reduction of 32%.

The next data set deals with Rattus norvegicus. Nature of the data set: Reduction of infarct volume in rat with proximal middle cerebral artery occlusion at total dose of 52 mg/kg after -15 min of initiation (duration of effect 6 h). The class given is functional.
Details: not given
As to `O=c1[nH]c2cc(Cl)c(Cl)c([N+](=O)[O-])c2[nH]c1=O` [LICOSTINEL], the Reduction was found to be 50%.

A further data set deals with Rattus norvegicus. Nature of the data set: Reduction of infarct volume in rat with proximal middle cerebral artery occlusion at total dose of 52 mg/kg after 180 min of initiation (duration of effect 6 h); nd=Not determined.
Details: not given
It is filed as functional.
On to `O=c1[nH]c2cc(Cl)c(Cl)c([N+](=O)[O-])c2[nH]c1=O` [LICOSTINEL], for which the Reduction came out at 28%.

The target of the next data set is Glutamate NMDA receptor. In words: In vitro inhibitory concentration against binding of the [3H]glycine to strychnine-insensitive glycine binding sites of rat N-methyl-D-aspartate glutamate receptor. It is filed as protein-complex assay.
Details: not given
`O=C(O)/C(=C/c1c(C(=O)O)[nH]c2cc(Cl)cc(Cl)c12)c1ccccc1` returned an IC50 of 10.9 nM.
On the same count and under the same terms, the same measure for `O=c1[nH]c2cc(Cl)c(Cl)c([N+](=O)[O-])c2[nH]c1=O` [LICOSTINEL]: 20 nM; for `COC(=O)Nc1cccc(/C(=C\c2c(C(=O)O)[nH]c3cc(Cl)cc(Cl)c23)C(=O)O)c1`: 114 nM.
`Nc1cccc(/C(=C\c2c(C(=O)O)[nH]c3cc(Cl)cc(Cl)c23)C(=O)O)c1` returned an IC50 of 24.3 nM.

The target in a further data set is Glutamate NMDA receptor. Nature of the data set: Antagonist activity of compound against rat N-methyl-D-aspartate glutamate receptor using 11 nM [3H]glycine. The class given is functional.
Details: not given
Take `COC(=O)Nc1cccc(/C(=C\c2c(C(=O)O)[nH]c3cc(Cl)cc(Cl)c23)C(=O)O)c1`: inhibition was half-maximal at 114 nM (IC50).

The species named for another data set is Rattus norvegicus. Nature of the data set: In vitro inhibitory concentration against glutamate stimulated accumulation of cyclic GMP in neonatal rat cerebral slices.
Details: not given
It is filed as functional.
Consider `O=C(O)/C(=C/c1c(C(=O)O)[nH]c2cc(Cl)cc(Cl)c12)c1ccccc1`, for which the IC50 turned out to be 282 nM.
The same measure, in the same setting: next, `O=c1[nH]c2cc(Cl)c(Cl)c([N+](=O)[O-])c2[nH]c1=O` [LICOSTINEL]: 183 nM.
Same read-out and setting: the same measure for `COC(=O)Nc1cccc(/C(=C\c2c(C(=O)O)[nH]c3cc(Cl)cc(Cl)c23)C(=O)O)c1`: 840 nM.
The compound `Nc1cccc(/C(=C\c2c(C(=O)O)[nH]c3cc(Cl)cc(Cl)c23)C(=O)O)c1` gave an IC50 of 364 nM.

Another data set deals with Mus musculus. In words: In vivo effective dose of compound to protect mice from quinolinic acid seizures upon intravenous administration. It is filed as functional.
Details: not given
In turn, `O=C(O)/C(=C/c1c(C(=O)O)[nH]c2cc(Cl)cc(Cl)c12)c1ccccc1` yielded a 50% effective dose (ED50) of 37 mg/kg.
The same measure, in the same setting: next, `O=c1[nH]c2cc(Cl)c(Cl)c([N+](=O)[O-])c2[nH]c1=O` [LICOSTINEL]: 14.7 mg/kg; `COC(=O)Nc1cccc(/C(=C\c2c(C(=O)O)[nH]c3cc(Cl)cc(Cl)c23)C(=O)O)c1`: > 64 mg/kg; `Nc1cccc(/C(=C\c2c(C(=O)O)[nH]c3cc(Cl)cc(Cl)c23)C(=O)O)c1`: 14.9 mg/kg.

The test system of a further data set is Mus musculus. In words: In vivo effective dose to protect the mouse (DBA/2J) from audiogenic seizures upon intraperitoneal administration. It is filed as functional. To be noted: ip.
As to `O=C(O)/C(=C/c1c(C(=O)O)[nH]c2cc(Cl)cc(Cl)c12)c1ccccc1`, the ED50 is 12.2 mg/kg.
The same measure, in the same setting: next, `O=c1[nH]c2cc(Cl)c(Cl)c([N+](=O)[O-])c2[nH]c1=O` [LICOSTINEL]: 3.7 mg/kg; `COC(=O)Nc1cccc(/C(=C\c2c(C(=O)O)[nH]c3cc(Cl)cc(Cl)c23)C(=O)O)c1`: 8.5 mg/kg.
Regarding `Nc1cccc(/C(=C\c2c(C(=O)O)[nH]c3cc(Cl)cc(Cl)c23)C(=O)O)c1`, the ED50 was determined as 10.8 mg/kg.

The next data set concerns Mus musculus. Nature of the data set: In vivo effective dose against harmaline induced cGMP elevation in mouse cerebellum upon intravenous administration. It is filed as functional.
Details: not given
In the case of `O=C(O)/C(=C/c1c(C(=O)O)[nH]c2cc(Cl)cc(Cl)c12)c1ccccc1`, the 50% effect level (ED50) was put at a dose of 59 mg/kg.
Still for that read-out and setting: next, `O=c1[nH]c2cc(Cl)c(Cl)c([N+](=O)[O-])c2[nH]c1=O` [LICOSTINEL]: 3.5 mg/kg; `COC(=O)Nc1cccc(/C(=C\c2c(C(=O)O)[nH]c3cc(Cl)cc(Cl)c23)C(=O)O)c1`: > 64 mg/kg.
Still for that read-out and setting: the same measure for `Nc1cccc(/C(=C\c2c(C(=O)O)[nH]c3cc(Cl)cc(Cl)c23)C(=O)O)c1`: 15 mg/kg.

In another data set the test system is Rattus norvegicus. Nature of the data set: In vivo effective dose to protect rats against maximal electroshock induced seizures upon intravenous administration.
Details: not given
It is filed as functional. In a few lines: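 Maximal electroshock seizures in adult male CDF rats, compound iv, vehicle water, saline or 50 mM Tris base at 1 mL/kg.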
On to `O=C(O)/C(=C/c1c(C(=O)O)[nH]c2cc(Cl)cc(Cl)c12)c1ccccc1`, for which the ED50 stood at 29 mg/kg.
Consider `O=c1[nH]c2cc(Cl)c(Cl)c([N+](=O)[O-])c2[nH]c1=O` [LICOSTINEL], for which the 50% effect level (ED50) was put at a dose of 46.3 mg/kg.
Still for that read-out and setting: the same measure for `COC(=O)Nc1cccc(/C(=C\c2c(C(=O)O)[nH]c3cc(Cl)cc(Cl)c23)C(=O)O)c1`: > 128 mg/kg; for `Nc1cccc(/C(=C\c2c(C(=O)O)[nH]c3cc(Cl)cc(Cl)c23)C(=O)O)c1`: 30.6 mg/kg.

System in the next data set: not listed separately
Nature of the data set: Half life was measured in rat following intravenous administration. The conditions noted are these: in vivo. It is filed as ADME, organism-based.
Take `Nc1cccc(/C(=C\c2c(C(=O)O)[nH]c3cc(Cl)cc(Cl)c23)C(=O)O)c1`: the half-life was > 1 h.

In another data set the target is Glutamate NMDA receptor. In words: Antagonist activity of compound against rat N-methyl-D-aspartate glutamate receptor using [3H]glycine.
Details: not given
Compound `O=C(O)/C(=C/c1c(C(=O)O)[nH]c2cc(Cl)cc(Cl)c12)c1ccccc1` came in with an IC50 of 11 nM.
